Experimental data taken from ChEMBL document CHEMBL1122180, “Potential histamine H2-receptor antagonists. 4. Benzylhistamines” (J Med Chem, 1982).
Calls of active or inactive are those of the source. The calls are words filed in the database; no cut-off is given here.

Key:
[1] = molecular target: Histamine H2 receptor (Rattus norvegicus) (UniProt P25102); assay: In vivo antagonist activity against histamine H2-receptor in lumen-perfused stomach of atropinized (1 mg/kg) anesthetized rat gastric secretion at 128 ug/kg; -ve; type: functional, organism-based
[2] = molecular target: Histamine H2 receptor (Cavia porcellus) (UniProt P47747); assay: Antagonist activity was measured for histamine H2-receptor in guinea pig atrium.; type: functional, tissue-based; details: Cardiac atrium
Summary of the method: (§1)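 Guinea pig right atrium in vitro, propranolol (0.5 μM) present. Test compounds given up to 486 μM against histamine (0.2–781 μM). Any active compound was run at three dose levels (five observations).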

[3] = molecular target: Histamine H2 receptor (Cavia porcellus) (UniProt P47747); assay: Agonist activity was measured for histamine H2-receptor in guinea pig atrium; -ve; <0.1% of histamine (781 uM/L); type: functional, tissue-based; details: Cardiac atrium
[4] = molecular target: Histamine H1 receptor (Cavia porcellus) (UniProt P31389); assay: In vitro agonist activity against histamine H1 receptor in guinea pig ileum in the presence of atropine (0.5 uM) relative to histamine; -ve; <0.1% of histamine (781 uM/L); type: functional, tissue-based
Summary of the method: (§2)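 Isolated guinea pig ileum contraction with atropine (0.5 μM). Agonism tested up to 781 μM (0.1% histamine). Relative activity came from cumulative dose–response curves; one compound was run as a 2+2 parallel assay.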

[5] = molecular target: Histamine H1 receptor (Cavia porcellus) (UniProt P31389); assay: In vitro antagonist activity against histamine H1 receptor in guinea pig ileum in the presence of atropine (0.5 uM); type: functional, tissue-based
Summary of the method: (§3)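 Guinea pig ileum in vitro with atropine (0.5 μM) present. Compounds tested against histamine-stimulated contraction (histamine 0.1–109 μM). Cumulative dose–response curves plotted for active compounds at three dose levels (nine observations); pA2 derived.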

[6] = molecular target: Histamine H2 receptor (Rattus norvegicus) (UniProt P25102); assay: In vivo agonist activity against histamine H2-receptor in lumen-perfused stomach of atropinized (1 mg/kg) anesthetized rat gastric secretion at 128 ug/kg; -ve; type: functional, organism-based
Summary of the method: (§4)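 Urethane-anesthetized rat, atropinized (1 mg kg⁻¹), lumen-perfused stomach, acid output. Single intravenous doses of compound matched against histamine doses (0.5–1 μM kg⁻¹). Potency relative to histamine compared on peak responses.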

[7] = molecular target: Histamine H1 receptor (Cavia porcellus) (UniProt P31389); assay: In vitro agonist activity against histamine H1-receptor in guinea pig ileum in the presence of atropine (0.5 uM) relative to histamine; -ve; <0.1% of histamine (781 uM/L); type: functional, tissue-based
Summary of the method: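 Isolated guinea pig ileum with atropine (0.5 μM) present. Agonist activity assayed up to 781 μM (0.1% histamine). Activity relative to histamine taken from cumulative dose–response curves. A 2+2 parallel assay was run for one compound.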

[8] = molecular target: Histamine H2 receptor (Cavia porcellus) (UniProt P47747); assay: Antagonist activity was measured for histamine H2-receptor in guinea pig atrium; 486 uM/L; type: functional, tissue-based; details: Cardiac atrium; summary of the method: as §1
[9] = molecular target: Histamine H2 receptor (Rattus norvegicus) (UniProt P25102); assay: In vivo agonist activity against histamine H2-receptor in lumen-perfused stomach of atropinized (1 mg/kg) anesthetized rat gastric secretion at 256 ug/kg; -ve; type: functional, organism-based; summary of the method: as §4
[10] = molecular target: Histamine H1 receptor (Cavia porcellus) (UniProt P31389); assay: In vitro antagonist activity against histamine H1-receptor in guinea pig ileum in the presence of atropine (0.5 uM); type: functional, tissue-based
Summary of the method: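 Isolated guinea pig ileum with atropine (0.5 μM) present. Antagonism measured against histamine (0.1–109 μM)-stimulated contraction. Cumulative dose–response curves plotted for active compounds at three dose levels (nine observations).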

[11] = molecular target: Histamine H1 receptor (Cavia porcellus) (UniProt P31389); assay: In vitro antagonist activity against histamine H1-receptor in guinea pig ileum in the presence of atropine (0.5 uM).; type: functional, tissue-based; summary of the method: as §3
[12] = molecular target: Histamine H1 receptor (Cavia porcellus) (UniProt P31389); assay: In vitro agonist activity against histamine H1-receptor in guinea pig ileum in the presence of atropine (0.5 uM) relative to histamine.; type: functional, tissue-based; summary of the method: as §2
[13] = molecular target: Histamine H2 receptor (Cavia porcellus) (UniProt P47747); assay: Agonist activity was measured for histamine H2-receptor in guinea pig atrium; type: functional, tissue-based; details: Cardiac atrium
[14] = molecular target: Histamine H2 receptor (Rattus norvegicus) (UniProt P25102); assay: In vivo agonist activity against histamine H2-receptor in lumen-perfused stomach of atropinized (1 mg/kg) anesthetized rat gastric secretion at 512 ug/kg; -ve; type: functional, organism-based; summary of the method: as §4
[15] = molecular target: Histamine H2 receptor (Rattus norvegicus) (UniProt P25102); assay: In vivo antagonist activity against histamine H2-receptor in lumen-perfused stomach of atropinized (1 mg/kg) anesthetized rat gastric secretion at 512 ug/kg; -ve; type: functional, organism-based
[16] = molecular target: Histamine H2 receptor (Cavia porcellus) (UniProt P47747); assay: Antagonist activity was measured for histamine H2-receptor in guinea pig atrium; -ve; type: functional, tissue-based; details: Cardiac atrium; summary of the method: as §1
[17] = molecular target: Histamine H1 receptor (Cavia porcellus) (UniProt P31389); assay: In vitro agonist activity against histamine H1-receptor in guinea pig ileum in the presence of atropine (0.5 uM) relative to histamine; type: functional, tissue-based; summary of the method: as §2
[18] = molecular target: Histamine H2 receptor (Rattus norvegicus) (UniProt P25102); assay: In vivo agonist activity against histamine H2-receptor in lumen-perfused stomach of atropinized (1 mg/kg) anesthetized rat gastric secretion at 187 ug/kg; -ve; type: functional, organism-based; summary of the method: as §4
[19] = molecular target: Histamine H2 receptor (Cavia porcellus) (UniProt P47747); assay: Agonist activity was measured for histamine H2-receptor in guinea pig atrium.; type: functional, tissue-based; details: Cardiac atrium
[20] = molecular target: Histamine H2 receptor (Rattus norvegicus) (UniProt P25102); assay: In vivo antagonist activity against histamine H2-receptor in lumen-perfused stomach of atropinized (1 mg/kg) anesthetized rat gastric secretion at 187 ug/kg; weak inhibition; type: functional, organism-based; details: filed as antagonist
[21] = molecular target: Histamine H2 receptor (Rattus norvegicus) (UniProt P25102); assay: In vivo agonist activity against histamine H2-receptor in lumen-perfused stomach of atropinized (1 mg/kg) anesthetized rat gastric secretion; type: functional, organism-based; summary of the method: as §4
[22] = molecular target: Histamine H2 receptor (Cavia porcellus) (UniProt P47747); assay: Antagonist activity was measured for histamine H2-receptor in guinea pig atrium; -ve; 486 uM/L; type: functional, tissue-based; details: Cardiac atrium
Summary of the method: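 Isolated guinea pig right atrium with propranolol (0.5 μM) present. Compounds tested as antagonists against histamine (0.2–781 μM) at up to 486 μM. Active compounds run at three dose levels (five observations).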

[23] = molecular target: Histamine H2 receptor (Rattus norvegicus) (UniProt P25102); assay: In vivo agonist activity against histamine H2-receptor in lumen-perfused stomach of atropinized (1 mg/kg) anesthetized rat gastric secretion at 64 ug/kg; -ve; type: functional, organism-based
Summary of the method: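 In vivo, urethane-anaesthetised rat given atropine (1 mg kg⁻¹), lumen-perfused stomach, acid secretion as read-out. Compounds given intravenously as single doses and matched against single histamine doses (0.5–1 μM kg⁻¹).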

[24] = molecular target: Histamine H2 receptor (Rattus norvegicus) (UniProt P25102); assay: In vivo antagonist activity against histamine H2-receptor in lumen-perfused stomach of atropinized (1 mg/kg) anesthetized rat gastric secretion at 256 ug/kg; -ve; type: functional, organism-based

Histamine H1 receptor (Cavia porcellus), sequence (P31389 whole entry, the tested form may be a part): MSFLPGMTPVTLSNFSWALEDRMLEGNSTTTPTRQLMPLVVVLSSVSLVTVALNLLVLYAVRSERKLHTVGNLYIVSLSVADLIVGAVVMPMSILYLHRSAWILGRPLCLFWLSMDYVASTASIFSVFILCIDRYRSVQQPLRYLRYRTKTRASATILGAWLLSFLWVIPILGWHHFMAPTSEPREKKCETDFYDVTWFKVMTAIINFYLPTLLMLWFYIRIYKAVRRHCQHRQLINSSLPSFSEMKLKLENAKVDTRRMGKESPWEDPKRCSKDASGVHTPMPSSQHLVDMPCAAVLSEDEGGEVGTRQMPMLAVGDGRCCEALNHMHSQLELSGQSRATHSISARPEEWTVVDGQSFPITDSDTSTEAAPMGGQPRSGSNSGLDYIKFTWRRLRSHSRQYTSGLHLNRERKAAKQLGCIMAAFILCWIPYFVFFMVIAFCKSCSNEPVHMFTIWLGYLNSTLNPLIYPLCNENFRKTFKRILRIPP
Histamine H2 receptor (Cavia porcellus), sequence (P47747 whole entry, the tested form may be a part): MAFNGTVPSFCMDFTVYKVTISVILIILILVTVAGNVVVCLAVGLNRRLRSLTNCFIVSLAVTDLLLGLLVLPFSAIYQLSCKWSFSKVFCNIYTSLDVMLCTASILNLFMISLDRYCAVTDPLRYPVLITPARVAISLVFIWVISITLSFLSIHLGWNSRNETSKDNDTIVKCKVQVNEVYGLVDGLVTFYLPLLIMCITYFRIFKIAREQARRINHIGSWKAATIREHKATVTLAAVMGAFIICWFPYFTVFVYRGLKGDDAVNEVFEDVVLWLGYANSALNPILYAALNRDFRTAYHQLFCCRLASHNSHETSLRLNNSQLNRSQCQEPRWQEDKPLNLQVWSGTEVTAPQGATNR
Histamine H2 receptor (Rattus norvegicus), sequence (P25102 whole entry, the tested form may be a part): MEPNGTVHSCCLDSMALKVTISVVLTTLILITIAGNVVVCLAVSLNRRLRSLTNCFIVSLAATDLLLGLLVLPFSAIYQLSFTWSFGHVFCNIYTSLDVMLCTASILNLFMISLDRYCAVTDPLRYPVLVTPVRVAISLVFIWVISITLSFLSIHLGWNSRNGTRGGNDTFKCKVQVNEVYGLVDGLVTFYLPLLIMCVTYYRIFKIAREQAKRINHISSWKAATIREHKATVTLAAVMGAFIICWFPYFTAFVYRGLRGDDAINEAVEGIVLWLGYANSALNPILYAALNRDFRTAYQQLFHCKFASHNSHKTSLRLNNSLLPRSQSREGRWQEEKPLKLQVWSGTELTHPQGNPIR

For `NCCc1ncn(Cc2ccccc2)c1Cc1ccccc1`, which Antagonist activity [1] is on record?
Its Antagonist activity is “inactive”.

And the Antagonist activity [2]?
Its Antagonist activity is 4.35.

What about the Agonist activity [3] of the same compound?
Its Agonist activity is “inactive”.

And the Agonist activity [4]?
Its Agonist activity is “inactive”.

And the Antagonist activity [5]?
Its Antagonist activity is 4.7 pA2.

And the Agonist activity [6]?
The Agonist activity was “inactive”.

What does the source list for `NCCc1cncn1Cc1ccccc1`?
Antagonist activity [1]: inactive; Agonist activity [7]: inactive; Agonist activity [3]: inactive; Antagonist activity [8]: < 3.3; Agonist activity [9]: inactive; Antagonist activity [10]: 3.6 pA2

`NCC(Cc1ccccc1)c1c[nH]cn1` (centres undefined) was tested. Which Antagonist activity [11] did it give?
The Antagonist activity was 4 pA2.

What about the Agonist activity [12] of the same compound?
The Agonist activity was 0.1.

And the Agonist activity [13]?
The Agonist activity was 1.

And the Agonist activity [14]?
Its Agonist activity is “inactive”.

What about the Antagonist activity [15] of the same compound?
Its Antagonist activity is “inactive”.

What about the Antagonist activity [8] of the same compound?
The Antagonist activity was < 3.3.

What does the source list for `NCCc1c[nH]c(Cc2ccccc2)n1`?
Antagonist activity [1]: inactive; Antagonist activity [16]: < 3.3; Agonist activity [3]: inactive; Agonist activity [17]: 2.3; Agonist activity [18]: inactive

What does the source list for `c1ccc(CNCCc2c[nH]cn2)cc1`?
Agonist activity [19]: 0.7; Agonist activity [12]: 0.4; Antagonist activity [20]: Partial antagonist; Agonist activity [21]: 0.5; Antagonist activity [8]: < 3.3

What does the source list for `NCCc1[nH]cnc1Cc1ccccc1`?
Antagonist activity [1]: inactive; Agonist activity [7]: inactive; Agonist activity [3]: inactive; Antagonist activity [22]: < 3.3; Agonist activity [23]: inactive; Antagonist activity [10]: 4.4 pA2

`NCCc1cn(Cc2ccccc2)cn1` was tested. Which Agonist activity [3] did it give?
The Agonist activity was “inactive”.

And the Agonist activity [21]?
Its Agonist activity is 3.

And the Agonist activity [17]?
Its Agonist activity is 0.4.

What about the Antagonist activity [8] of the same compound?
Its Antagonist activity is < 3.3.

And the Antagonist activity [24]?
Its Antagonist activity is “inactive”.
